In the library only some 1.5% were active in any assay of this set; here they are far more common.
MT1-MMP act inh: inhibitors of human MT1-MMP activation; AID 651647; GFP/RFP ratio change, % at 20 µM; 0.061% of 360,000 active; P50281; HT1080 RFP-PRO-GFP cells, GFP/RFP ratio fluorescence, overnight; percent of plate control window, DMSO zero;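 active = GFP/RFP ratio change of at least 30% with cell ATP level not reduced by more than half and red fluorescence within 50% of control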
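Assay system: HT1080 cells carrying an RFP-PRO-GFP reporter | Dosing: Single dose of 20 µM compound, 1% DMSO final | Incubation: Cells overnight before dosing, compound overnight, 37 °C, 5% CO2 | Evaluation: GFP/RFP fluorescence ratio | Control set: DMSO and RFP-L50D-GFP cell wells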
CTSL1 counter: blocks F. hepatica cathepsin L1 in PFM18AAP counter-screen; inhibition, % at 5.96 µM; recombinant F. hepatica cathepsin L1, Z-Leu-Arg-MCA fluorescence; 0.49% of 300,000 active;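 active = inhibition above the mean of all tested compounds plus 3 SD, set per screening campaign, cut at about 17% in these data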;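 also: 0% = plate median of test compound wells and 100% = 1 µM Z-Phe-Ala-diazomethylketone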
NRP1-CendR mod: modulators of CendR peptide binding to human neuropilin-1 | O14786 | FAM-RPARPAR peptide binding to NRP-1, fluorescence polarization | inhibition, % at 25 µM | 0.85% of 360,000 active | AID 602438;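 active = inhibition or corrected inhibition above about 18%, plus a signal ratio from 0.5 to 1.5, limit read from the data, passing the limit was not always enough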
UCH37 DUB inh: human UCH37 deubiquitinating enzyme inhibition | AID 588478 | Q9Y5K5 | 0.33% of 330,000 active | inhibition, % (no concentration beside the values) | purified proteasome/UCH37, Ub-AMC cleavage fluorescence;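 active = mean inhibition over replicate wells above about 20%, limit read from the data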;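 also: 0% = compound-free wells with enzyme and 100% = wells lacking proteasome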
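Material: Human UCH37 enzyme supplied as purified proteasome complex | Schedule: 30 min preincubation with enzyme, 25 min cleavage at room temperature | Detection: AMC fluorescence 355/460 nm | Measure: % inhibition of Ub-AMC cleavage fluorescence | Controls: Wells without proteasome as full block, compound-free enzyme plus substrate as uninhibited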
DAGLB inhibitor: blocks human DAGLB lipase activity; Q8NCG7; HEK293T DAGLB membrane lysate, EnzChek fluorogenic substrate; inhibition, % at 5.17 µM; 0.059% of 340,000 active; in the data active = inhibition above about 34%;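 also: 0% = enzyme with vehicle and 100% = wells lacking enzyme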
MT1-MMP conf: validation of inhibitors of human MT1-MMP activation; shares compounds with MT1-MMP act inh; HT1080 RFP-PRO-GFP cells, GFP and RFP fluorescence ratio, overnight; inhibition, % at 20 µM; 10% of 200 active; AID 652235;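 active = inhibition of at least 50% in the primary cell screen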
* marks the source's active call; other numbers are inactive results; i = inactive; · = no result given.

SMILES	MT1-MMP act inh	CTSL1 counter	NRP1-CendR mod	UCH37 DUB inh	DAGLB inhibitor	MT1-MMP conf
CC(=O)NN=C(C)c1cccc(NC(=O)c2cccs2)c1	·	·	·	8	·	·
COc1ccc(Nc2ccccc2N)cc1	31*	0	-91	-1	-2	51*
CN(C)C=NNC(=O)c1ccc(Cl)cc1	·	·	·	4	·	·
CCOC(=O)c1c(-c2cccc([N+](=O)[O-])c2)csc1NC(=O)CCCOc1ccccc1	0	-5	-8	7	-17	·
COc1cc(N(C)C)ccc1C=c1c2ccccc2n2c1cc(-c1ccccc1)[n+]2C	65*	·	-70	·	34	65*
CC(C(=O)NN)n1nnc(N2CCOCC2)n1 (stereo not drawn)	4	-1	3	2	-3	·
CCN1/C(=C2/SC(=S)N(C)C2=O)C=Cc2cc(C)ccc21	31*	-5	-4	5	4	18
O=S(=O)(NCc1ccccc1)c1ccc(-n2cccn2)cc1	1	9	10	5	-4	·
CN(C)c1ccc(C=c2c3ccccc3n3c2c2c([n+]3C)CCCC2)cc1	82*	·	-3	·	22	57*
CC(=NNC(=O)c1ccccn1)c1ccc(Cl)cc1	·	·	·	3	·	·
CCc1cc2c(NCc3ccco3)ncnc2s1	34*	3	0	4	-3	12
O=C1c2cccc(NCCCNCCO)c2C(=O)c2cccc(NCCCNCCO)c21	68*	·	1	·	6	55*
COc1ccc(-c2oc3ccc(-c4ccc(OC)nc4)cc3c2C#CC2(O)CCCCC2)cc1	32*	2	-8	-71	-9	10
Cc1cc2cc(CNC(=O)C3CCCC3)ccc2n1C	35*	-1	7	1	3	-5
CN1/C(=C\C(=S)NC(=O)c2ccc([N+](=O)[O-])cc2)C(C)(C)c2ccccc21	42*	4	-4	5	2	11
CN(C)c1ccc(C=NNC(=O)c2ccc(CN3CCOCC3)cc2)cc1Br	·	·	·	6	·	·
O=C(Cc1ccc(Br)c2ccccc12)NN=Cc1ccccn1	·	·	·	2	·	·
CCOc1cc(N2CCOCC2)c(OCC)cc1NC(=O)CN1CCC(Cc2ccccc2)CC1	3	4	4	3	-3	·
Cc1cccc(NC(=S)NCc2ccc3c(c2)cc(C)n3C)c1C	41*	6	-3	0	10	8
Cc1ccc(S(=O)(=O)/N=C2\C=C(NS(=O)(=O)c3ccccc3)C(=O)c3ccccc32)c(C)c1	39*	·	20	·	19	29
Nc1ccc(N2CCCCC2)cc1N1CCCCC1	47*	-3	-13	3	4	0
COc1ccc(NC(=S)NC(=NCS(=O)(=O)c2ccccc2)c2ccccc2)cc1	·	·	·	5	·	·
O=C(O)CC/C(=N\Nc1ccccc1[N+](=O)[O-])c1cccs1	35*	4	13	·	18	25
Cc1c(C)n(C)c2ccc(C(=O)NCCc3ccco3)cc12	33*	7	-39	-2	1	4
COc1ccc(Nc2nc(-c3c[nH]c4ccccc34)cs2)cc1	33*	3	-32	1	4	8
SMILES	MT1-MMP act inh	CTSL1 counter	NRP1-CendR mod	UCH37 DUB inh	DAGLB inhibitor	MT1-MMP conf
COC(=O)CCC(=O)OC1(C)C(=O)C=C2C=C(C3CC3)N(c3ccccc3)C=C2C1=O (stereo not drawn)	-3	1	13	0	1	·
CC12CCC(=O)N1C(C(=O)NCCc1ccc(F)cc1)CS2 (stereo not drawn)	-3	2	-4	4	-2	·
Cc1ccccc1N=C/C=C1\N(C)c2ccccc2C1(C)C	56*	5	-10	8	-4	8
CCn1c(SCC(=O)NCc2ccco2)nc2ccccc2c1=O	1	4	-3	2	-4	·
Cc1cc2cc(CNS(=O)(=O)c3ccc4ccccc4c3)ccc2n1C	45*	-3	0	2	10	6
CC(=NNC(=S)NC(C)C)c1ccccc1	·	·	·	4	·	·
Cc1ccc(OCC(=O)NN=Cc2cccc3cccnc23)cc1	·	·	·	2	·	·
CCC(C=NNC(=O)C(N)=O)CC	·	·	·	-2	·	·
Cc1cc2ccccc2n1CCNC(=O)C(C)Oc1ccccc1 (stereo not drawn)	38*	-2	-10	0	6	5
COc1ccc(/C=C/C(=O)NCC(=O)NN=Cc2cc(Br)ccc2OCc2ccccc2)cc1	·	·	·	2	·	·
CCCc1ccc(C#N)c(SC2CC(=O)N(c3ccc(OC)cc3)C2=O)n1 (stereo not drawn)	32*	-1	-12	6	2	-1
COC(=O)CCC(=O)OC1(C)C(=O)C2=CN(CC3CC3)C(c3ccc(OC)cc3)=CC2=C(Br)C1=O (stereo not drawn)	30*	0	-10	4	3	15
CSc1nc(N(C)C)nc(N(C)C#N)n1	2	-3	8	-1	-1	·
O=c1[nH]nc(CNc2ccc(O)cc2)c2ccccc12	49*	-8	-4	4	5	-2
Cc1cc(=O)n2[nH]c(-c3ccc(C(C)(C)C)cc3)cc2n1	34*	-2	-4	-4	3	24
COc1ccc(NN=C2CCCCC2=O)cc1	·	·	·	8	·	·
COc1cccc(NC(=S)NCc2ccc3c(c2)cc(C)n3C)c1	38*	·	9	4	12	10
O=C(C(=NN=Cc1ccc(O)c(O)c1O)c1ccccc1)c1ccccc1	·	·	·	4	·	·
COc1ccc(C=NNC(=O)CNC(=O)/C=C/c2ccccc2OC)cc1	·	·	·	-10	·	·
COc1ccc(C=Nn2c(=O)[nH]c3c([nH]c4ccc(F)cc43)c2=O)cc1CN1CCCCC1	·	·	·	-3	·	·
CN1C(=O)/C(=C\c2cc(N=Nc3ccccc3)ccc2O)SC1=S	32*	3	1	12	4	83*
COc1ccc(OC)c(S(=O)(=O)NN=C(C)c2c[nH]c3ccccc23)c1	·	·	·	6	·	·
O=C(O)c1cc(N=Nc2c(O)ccc3ccccc23)cc(C(=O)O)c1	33*	·	-37	26*	3	30
O=C(COc1ccc(Cl)cc1Cl)NCC(=O)NN=Cc1c[nH]c2ccccc12	·	·	·	6	·	·
COc1cc(C(=O)Nc2ccc(O)cc2C(=O)O)ccc1OC(C)=O	37*	-1	1	2	-2	2
SMILES	MT1-MMP act inh	CTSL1 counter	NRP1-CendR mod	UCH37 DUB inh	DAGLB inhibitor	MT1-MMP conf
O=C(NCc1ccco1)/C(=C/c1ccccc1)NC(=O)c1ccco1	4	5	-6	1	3	·
CCC(/C=C1\Oc2ccc(OC)cc2N1C)=C\c1sc2ccccc2[n+]1CCCS(=O)(=O)[O-]	35*	·	132	·	0	-110
COc1cc(C=NNC(=O)c2ccc(CN3C(=O)c4cccc5cccc3c45)cc2)cc(OC)c1O	·	·	·	-11	·	·
C=CCN1C=C/C(=C\C=C(C#N)C#N)c2ccccc21	14	0	-83	7	32	·
CC1(OC(=O)c2ccc(Cl)nc2)C(=O)C=C2C=C(C3CC3)OC=C2C1=O (stereo not drawn)	·	-3	·	·	·	·
COc1cc(OC)cc(C(=O)Nc2ccc(-c3nc4ccccc4o3)cc2)c1	31*	2	-9	-120	-4	17
Cc1ccc2c(c1)C(C)(C)[C@]1(C)NC(=O)CCN21	35*	-1	-7	-2	-1	5
